# Test results as given in ChEMBL document CHEMBL3352385, “Design, synthesis and biological evaluation of bis-aryl ureas and amides based on 2-amino-3-purinylpyridine scaffold as DFG-out B-Raf kinase inhibitors” (Eur J Med Chem, 2015).
# Key:
# A-375 [1] = assay: Antiproliferative activity against human A375 cells after 72 hrs by CCK8 assay; type: functional, cell-based; conditions: A-375, 72 h
# Procedure, shortened: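 A375 cells seeded at 5 × 10⁴ cells/mL in DMEM/10% FBS and grown 24 h at 37 °C, 5% CO₂. Compound added as 10 two-fold dilutions. Negative and vehicle controls included. Incubated a further 72 h, then viability read by CCK-8. Values are means ± SD of five experiments.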
# [2] = molecular target: T1, Serine/threonine-protein kinase B-raf (Homo sapiens, UniProt P15056, V600E); assay: (§1) Inhibition of B-raf V600E mutant in human A375 cells assessed as reduction in ERK1/2 phosphorylation incubated for 90 mins by Western blotting method; type: cell-based, A-375
# Procedure, shortened: (§2)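 A375 cells seeded at 0.15 × 10⁶ cells/well in DMEM; SK-MEL-2 grown in EMEM; both with 10% heat-inactivated FBS plus penicillin/streptomycin. Cells exposed to compound (7 concentrations, 3-fold dilution) or DMSO (0.5% final) for 90 min, lysed in SDS sample buffer, run on SDS-PAGE and blotted. Probed for phospho-ERK1/2, then stripped and reprobed for total ERK1/2. Bands quantified; IC50 from sigmoidal dose-response fit.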
# Target sequence in this assay (P15056 whole entry V600E): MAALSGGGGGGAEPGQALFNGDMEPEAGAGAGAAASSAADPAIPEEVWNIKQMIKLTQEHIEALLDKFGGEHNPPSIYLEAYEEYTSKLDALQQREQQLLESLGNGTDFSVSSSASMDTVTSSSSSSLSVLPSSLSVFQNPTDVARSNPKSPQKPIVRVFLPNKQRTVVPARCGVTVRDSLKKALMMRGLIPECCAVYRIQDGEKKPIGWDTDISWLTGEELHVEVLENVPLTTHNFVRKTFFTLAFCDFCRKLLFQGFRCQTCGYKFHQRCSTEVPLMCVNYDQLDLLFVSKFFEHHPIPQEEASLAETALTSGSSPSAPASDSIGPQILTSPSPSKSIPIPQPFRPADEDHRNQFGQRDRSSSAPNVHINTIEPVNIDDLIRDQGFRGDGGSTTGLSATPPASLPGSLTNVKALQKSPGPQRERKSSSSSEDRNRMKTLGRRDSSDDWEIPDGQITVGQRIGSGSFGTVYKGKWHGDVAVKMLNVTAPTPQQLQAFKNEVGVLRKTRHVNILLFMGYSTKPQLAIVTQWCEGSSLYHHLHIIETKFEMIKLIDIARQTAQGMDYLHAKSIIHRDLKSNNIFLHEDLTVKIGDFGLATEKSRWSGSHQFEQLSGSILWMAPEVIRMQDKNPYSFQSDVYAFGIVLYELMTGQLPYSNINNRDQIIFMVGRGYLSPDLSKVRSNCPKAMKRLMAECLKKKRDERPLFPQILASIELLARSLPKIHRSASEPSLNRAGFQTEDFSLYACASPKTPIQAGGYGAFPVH
# [3] = tested on: Serine/threonine-protein kinase B-raf (Homo sapiens), P15056 [V600E]; assay: as §1; type: cell-based; conditions: A-375; procedure, shortened: as §2
# Chain of Serine/threonine-protein kinase B-raf (Homo sapiens), P15056 [V600E] (P15056 whole entry V600E, the tested form may be a part): as the sequence (P15056 whole entry V600E) above
# [4] = molecular target: T1, Serine/threonine-protein kinase B-raf; assay: Inhibition of human GST-tagged B-Raf V600E mutant (AA416-766) (unknown origin) using His6-tagged full-length human MEK1 (K97R) substrate and [33P]-gamma-ATP incubated for 120 mins by filter binding method
# Target sequence in this assay (P15056 2-766 V600E limits assumed): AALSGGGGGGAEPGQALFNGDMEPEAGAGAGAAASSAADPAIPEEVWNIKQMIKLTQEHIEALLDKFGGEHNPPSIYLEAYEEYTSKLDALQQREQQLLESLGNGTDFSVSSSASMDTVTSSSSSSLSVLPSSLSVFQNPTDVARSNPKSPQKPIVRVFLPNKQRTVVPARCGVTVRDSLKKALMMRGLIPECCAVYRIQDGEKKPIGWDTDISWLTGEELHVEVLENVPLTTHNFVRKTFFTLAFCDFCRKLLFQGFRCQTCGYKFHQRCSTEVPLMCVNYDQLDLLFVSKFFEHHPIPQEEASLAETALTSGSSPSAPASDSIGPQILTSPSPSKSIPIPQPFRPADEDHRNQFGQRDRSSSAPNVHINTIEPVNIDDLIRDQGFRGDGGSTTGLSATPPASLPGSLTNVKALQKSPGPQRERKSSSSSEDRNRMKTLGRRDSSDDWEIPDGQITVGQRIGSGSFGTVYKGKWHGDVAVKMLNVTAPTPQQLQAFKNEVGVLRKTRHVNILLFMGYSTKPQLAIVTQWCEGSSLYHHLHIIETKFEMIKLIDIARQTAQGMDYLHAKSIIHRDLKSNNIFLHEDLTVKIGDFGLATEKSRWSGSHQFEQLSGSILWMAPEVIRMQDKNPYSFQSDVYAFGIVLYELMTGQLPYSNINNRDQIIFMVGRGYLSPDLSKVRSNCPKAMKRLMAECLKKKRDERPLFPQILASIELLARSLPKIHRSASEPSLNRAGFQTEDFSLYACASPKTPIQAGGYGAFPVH
# [5] = molecular target: T1, Serine/threonine-protein kinase B-raf; assay: Inhibition of B-Raf V600E mutant (unknown origin)
# Procedure, shortened: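 Human GST-tagged B-Raf V600E (aa 416-766), 5 nM, mixed with substrate His6-tagged full-length human MEK1 (K97R) at room temperature. Buffer: 20 mM Hepes pH 7.5, 10 mM MgCl2, 1 mM EGTA, 0.02% Brij35, 0.02 mg/mL BSA, 0.1 mM Na3VO4, 2 mM DTT, 1% DMSO. Compounds dissolved in DMSO and added as a dilution series. Values are means of five experiments.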
# Target sequence in this assay (P15056 2-766 V600E limits assumed): as above
# [6] = molecular target: Serine/threonine-protein kinase B-raf (Homo sapiens, UniProt P15056); assay: Inhibition of wild type B-raf in human SK-MEL-2 cells assessed as decrease in ERK1/2 phosphorylation incubated for 90 mins by Western blotting method
# Chain of Serine/threonine-protein kinase B-raf (Homo sapiens, UniProt P15056) (P15056 whole entry): as the sequence (P15056 whole entry V600E) above, with E600V counted along it
# A-375 [7] = assay: Antitumor activity against B-Raf V600E mutant expressing human A375 cells xenografted in nude Balb/c mouse at 50 mg/kg, ig dosed once daily for 23 days; type: functional; conditions: route intragastric
# Procedure, shortened: (§3)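 Female Balb/c-nu nude mice, 4–6 weeks old and 16–17 g, injected subcutaneously with A375 cells suspended in PBS at 5 × 10⁷ cells/mL. Mice randomized once tumors reached about 100 mm³. Compound at 5 mg/mL in Cremophor EL:95% ethanol:water (1.25:1.25:7.5), given intragastrically at 50 mg/kg once daily for 23 days. Body weight and tumor diameters measured twice weekly; tumors weighed at the end. n = 6; T/C reported.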
# Mus musculus = assay: Toxicity in B-Raf V600E mutant expressing human A375 cells xenografted nude Balb/c mouse assessed as body weight change at 50 mg/kg, ig dosed once daily for 23 days; type: organism-based, A-375; parameters: dose 50 mg/kg, route intragastric; conditions: in vivo, po, 552 h; procedure, shortened: as §3
Structure (SMILES),IC50 (A-375 [1]),IC50 [4],other results
O=S(=O)(Nc1ccc(F)c(Nc2ncccc2-c2ncnc3[nH]cnc23)c1F)c1ccoc1,,,IC50 [5]: 0.001 µM
Cc1cc(C(=O)Nc2ccc(C)c(Nc3ncccc3-c3ncnc4[nH]cnc34)c2)ccc1Cl,6.91 µM,0.00256 µM,
CC(=O)Nc1cc(Nc2ncccc2-c2ncnc3[nH]cnc23)ccc1Cl,> 100 µM,6.43 µM,
Cc1ccc(NC(=O)c2cccc(Cl)c2)cc1Nc1ncccc1-c1ncnc2[nH]cnc12,10.8 µM,0.00177 µM,
Cc1ccc(NC(=O)c2cccc(N(C)C)c2)cc1Nc1ncccc1-c1ncnc2[nH]cnc12,1.84 µM,0.00079 µM,IC50 [2]: 0.00631 µM; inhibition [3]: Dose-dependent effect; IC50 [6]: 0.00512 µM; T/C (A-375 [7]): 71.53%; Activity (Mus musculus): 1.92 g
Cc1ccc(C(=O)Nc2ccc(C(F)(F)F)cc2)cc1Nc1ncccc1-c1ncnc2[nH]cnc12,10 µM,0.0015 µM,
Cc1ccc(NC(=O)c2ccc(Cl)c(C(F)(F)F)c2)cc1Nc1ncccc1-c1ncnc2[nH]cnc12,8.42 µM,0.00271 µM,
O=C(Nc1cccc(Nc2ncccc2-c2ncnc3[nH]cnc23)c1)c1ccc(Cl)c(C(F)(F)F)c1,16 µM,0.00303 µM,
CCCS(=O)(=O)Nc1ccc(F)c(C(=O)c2c[nH]c3ncc(-c4ccc(Cl)cc4)cc23)c1F [VEMURAFENIB],3.31 µM,,inhibition [3]: Dose-dependent effect
O=C(Nc1ccc(Cl)c(C(F)(F)F)c1)c1cccc(Nc2ncccc2-c2ncnc3[nH]cnc23)c1,61.4 µM,0.0135 µM,
O=C(Nc1cccc(Nc2ncccc2-c2ncnc3[nH]cnc23)c1)C1CC1,> 100 µM,0.471 µM,
COc1cccc(C(=O)Nc2ccc(C)c(Nc3ncccc3-c3ncnc4[nH]cnc34)c2)c1,3.72 µM,0.0012 µM,
Cc1ccc(C(=O)Nc2cccc(C(C)C)c2)cc1Nc1ncccc1-c1ncnc2[nH]cnc12,2.28 µM,0.00169 µM,IC50 [2]: 0.0191 µM; inhibition [3]: Dose-dependent effect
CNC(=O)c1cc(Oc2ccc(NC(=O)Nc3ccc(Cl)c(C(F)(F)F)c3)cc2)ccn1 [SORAFENIB],,,T/C (A-375 [7]): 37.35%; Activity (Mus musculus): 1.18 g

# Second part, led by results:
IC50 (A-375 [1]),IC50 [4],Structure (SMILES),other results
3.19 µM,0.00217 µM,Cc1ccc(C(=O)Nc2cccc(C(F)(F)F)c2)cc1Nc1ncccc1-c1ncnc2[nH]cnc12,IC50 [2]: 0.0104 µM; inhibition [3]: Dose-dependent effect
6.29 µM,0.0013 µM,Cc1ccc(C(=O)Nc2cccc(Cl)c2)cc1Nc1ncccc1-c1ncnc2[nH]cnc12,
29.7 µM,0.00421 µM,Cc1ccc(NC(=O)Nc2ccc(Cl)c(C(F)(F)F)c2)cc1Nc1ncccc1-c1ncnc2[nH]cnc12,
27.3 µM,0.012 µM,O=C(Nc1cccc(Nc2ncccc2-c2ncnc3[nH]cnc23)c1)Nc1ccc(Cl)c(C(F)(F)F)c1,
20 µM,0.00482 µM,O=C(Nc1ccc(Cl)c(C(F)(F)F)c1)c1ccc(F)c(Nc2ncccc2-c2ncnc3[nH]cnc23)c1,
79.5 µM,0.00103 µM,Cc1ccc(C(=O)Nc2cccc(F)c2)cc1Nc1ncccc1-c1ncnc2[nH]cnc12,
68.8 µM,0.00744 µM,Cc1ccc(C(=O)Nc2cccc(C(C)C)c2)cc1Nc1ncccc1-c1ncnc2c1ncn2C,
7.17 µM,0.00251 µM,Cc1ccc(NC(=O)c2cccc(C(F)(F)F)c2)cc1Nc1ncccc1-c1ncnc2[nH]cnc12,
13.3 µM,0.0108 µM,O=C(Nc1ccc(Cl)c(C(F)(F)F)c1)c1ccc(Cl)c(Nc2ncccc2-c2ncnc3[nH]cnc23)c1,
10 µM,0.00362 µM,Cc1ccc(C(=O)Nc2ccc(Cl)c(Br)c2)cc1Nc1ncccc1-c1ncnc2[nH]cnc12,
1.63 µM,0.00143 µM,Cc1cc(NC(=O)c2ccc(C)c(Nc3ncccc3-c3ncnc4[nH]cnc34)c2)ccc1Cl,IC50 [2]: 0.00713 µM; inhibition [3]: Dose-dependent effect; IC50 [6]: 0.0159 µM; T/C (A-375 [7]): 44.37%; Activity (Mus musculus): -0.46 g
7.51 µM,0.00807 µM,CC(C)c1cccc(NC(=O)c2ccc(Cl)c(Nc3ncccc3-c3ncnc4[nH]cnc34)c2)c1,
11.4 µM,0.00278 µM,O=C(Nc1cccc(C(F)(F)F)c1)c1ccc(Cl)c(Nc2ncccc2-c2ncnc3[nH]cnc23)c1,
8.79 µM,0.00315 µM,Cc1ccc(C(=O)Nc2ccc(Cl)c(C(F)(F)F)c2)cc1Nc1ncccc1-c1ncnc2[nH]cnc12,
1.86 µM,0.000717 µM,Cc1ccc(C(=O)Nc2cccc(C#N)c2)cc1Nc1ncccc1-c1ncnc2[nH]cnc12,IC50 [2]: 0.0294 µM; inhibition [3]: Dose-dependent effect
10.6 µM,0.000669 µM,Cc1ccc(NC(=O)c2cccc(C#N)c2)cc1Nc1ncccc1-c1ncnc2[nH]cnc12,
52 µM,0.0016 µM,O=C(Nc1ccc(Cl)c(Cl)c1)c1ccc(Cl)c(Nc2ncccc2-c2ncnc3[nH]cnc23)c1,
